The source of these data is ChEMBL document CHEMBL5653631, “A Potent and Selective ULK1 Inhibitor Suppresses Autophagy and Sensitizes Cancer Cells to Nutrient Stress” (iScience, 2018).

Assay [1] concerns the target Serine/threonine-protein kinase PLK1 (Homo sapiens) (UniProt P53350). As to the kind of experiment: Inhibition of human recombinant PLK1 at 40 nM in presence of ATP by radiometric assay relative to control.
The target of assay [2] is Serine/threonine-protein kinase Nek7 (Homo sapiens) (UniProt Q8TDX7). The assay is described as follows: Inhibition of human recombinant NEK7 at 500 nM in presence of ATP by radiometric assay relative to control.
The target of assay [3] is Calcium/calmodulin-dependent protein kinase type II subunit gamma (Homo sapiens) (UniProt Q13555). As to the kind of experiment: Inhibition of human recombinant CaMK2g at 500 nM related to control ULK1.
The target of assay [4] is Casein kinase II subunit alpha (Homo sapiens) (UniProt P68400). As to the kind of experiment: Inhibition of human recombinant CK2a1 at 500 nM related to control ULK1.
The target in assay [5] is Calcium/calmodulin-dependent protein kinase type II subunit delta (Homo sapiens) (UniProt Q13557). The assay is described as follows: Inhibition of human recombinant CaMK2d at 15 nM in presence of ATP by radiometric assay relative to control.
Assay [6] has as its target T1, Serine/threonine-protein kinase 3 (Homo sapiens) (UniProt Q13188).
T1 sequence (whole entry): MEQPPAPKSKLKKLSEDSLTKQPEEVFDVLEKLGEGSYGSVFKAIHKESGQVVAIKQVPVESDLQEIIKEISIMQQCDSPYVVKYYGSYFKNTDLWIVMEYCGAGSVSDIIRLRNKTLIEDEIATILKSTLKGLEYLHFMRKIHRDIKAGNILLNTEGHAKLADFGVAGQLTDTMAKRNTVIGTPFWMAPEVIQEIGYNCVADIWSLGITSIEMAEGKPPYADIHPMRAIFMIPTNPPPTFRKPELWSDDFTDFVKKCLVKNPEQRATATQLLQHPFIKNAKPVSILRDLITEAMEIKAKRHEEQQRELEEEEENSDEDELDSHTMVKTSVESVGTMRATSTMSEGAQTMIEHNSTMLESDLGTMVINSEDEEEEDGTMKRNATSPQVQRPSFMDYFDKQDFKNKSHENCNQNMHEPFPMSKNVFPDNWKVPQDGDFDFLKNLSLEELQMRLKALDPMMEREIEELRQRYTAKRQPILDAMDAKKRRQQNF
As to the kind of experiment: Inhibition of human recombinant MST2 at 15 nM in presence of ATP by radiometric assay relative to control.

For assay [7], the target named is Serine/threonine-protein kinase 32C (Homo sapiens) (UniProt Q86UX6). The assay is described as follows: Inhibition of human recombinant YANK3 at 15 nM in presence of ATP by radiometric assay relative to control.
The target in assay [8] is T2, Activin receptor type-1B (Homo sapiens) (UniProt P36896).
T2 sequence (whole entry): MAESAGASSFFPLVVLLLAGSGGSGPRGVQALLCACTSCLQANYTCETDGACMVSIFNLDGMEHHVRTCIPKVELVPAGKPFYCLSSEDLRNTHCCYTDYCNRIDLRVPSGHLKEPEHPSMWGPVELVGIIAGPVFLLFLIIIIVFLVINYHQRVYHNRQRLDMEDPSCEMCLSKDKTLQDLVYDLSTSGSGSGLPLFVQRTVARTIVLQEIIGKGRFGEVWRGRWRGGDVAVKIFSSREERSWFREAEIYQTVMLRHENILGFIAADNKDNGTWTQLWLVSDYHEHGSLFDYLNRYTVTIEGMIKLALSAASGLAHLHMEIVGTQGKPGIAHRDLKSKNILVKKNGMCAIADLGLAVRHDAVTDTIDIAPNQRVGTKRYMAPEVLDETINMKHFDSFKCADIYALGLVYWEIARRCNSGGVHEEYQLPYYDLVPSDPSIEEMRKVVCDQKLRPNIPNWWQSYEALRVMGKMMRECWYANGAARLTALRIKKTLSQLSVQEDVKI
The assay is described as follows: Inhibition of human recombinant ALK4 at 15 nM related to control ULK1. In outline:
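Panel of 327 recombinant human kinases, each assayed in vitro by radiometric activity assay in duplicate at a single inhibitor concentration per compound, chosen with reference to its ULK1 inhibition. Activity remaining was expressed as percent of vehicle control, and percent inhibition was calculated as 100 minus percent activity remaining.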

Assay [9] addresses T3, Inhibitor of nuclear factor kappa-B kinase subunit beta (Homo sapiens) (UniProt O14920).
T3 sequence (whole entry): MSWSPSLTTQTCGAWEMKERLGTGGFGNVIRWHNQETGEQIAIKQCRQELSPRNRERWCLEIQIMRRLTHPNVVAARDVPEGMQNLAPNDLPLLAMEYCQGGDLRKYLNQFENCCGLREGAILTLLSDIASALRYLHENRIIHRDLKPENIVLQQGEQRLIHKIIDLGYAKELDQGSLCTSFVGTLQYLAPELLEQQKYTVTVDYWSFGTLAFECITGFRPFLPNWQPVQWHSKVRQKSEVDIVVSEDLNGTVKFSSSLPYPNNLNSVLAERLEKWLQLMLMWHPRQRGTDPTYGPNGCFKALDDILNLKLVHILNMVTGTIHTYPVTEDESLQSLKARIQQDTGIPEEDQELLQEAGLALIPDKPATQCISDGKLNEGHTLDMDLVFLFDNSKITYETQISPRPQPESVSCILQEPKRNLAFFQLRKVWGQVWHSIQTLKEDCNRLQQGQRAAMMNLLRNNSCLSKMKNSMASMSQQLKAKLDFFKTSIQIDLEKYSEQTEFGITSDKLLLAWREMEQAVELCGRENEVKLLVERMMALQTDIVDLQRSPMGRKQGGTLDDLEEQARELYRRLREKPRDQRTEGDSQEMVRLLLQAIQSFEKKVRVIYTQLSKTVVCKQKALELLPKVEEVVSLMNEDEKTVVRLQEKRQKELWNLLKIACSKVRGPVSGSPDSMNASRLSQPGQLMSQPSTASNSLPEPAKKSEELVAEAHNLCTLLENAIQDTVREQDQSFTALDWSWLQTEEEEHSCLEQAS
The assay is described as follows: Inhibition of human recombinant IKKb at 15 nM related to control ULK1.

The target in assay [10] is Dual specificity mitogen-activated protein kinase kinase 1 (Homo sapiens) (UniProt Q02750). The assay is described as follows: Inhibition of human recombinant MAP2K1 at 15 nM related to control ULK1.
Assay [11] deals with Mitogen-activated protein kinase kinase kinase 10 (Homo sapiens) (UniProt Q02779). The assay is described as follows: Inhibition of human recombinant MLK2 at 15 nM related to control ULK1.
The target in assay [12] is Serine/threonine-protein kinase Nek7 (Homo sapiens) (UniProt Q8TDX7). The assay is described as follows: Inhibition of human recombinant NEK7 at 15 nM related to control ULK1.

The term inhibition denotes the relative decrease from the control value, in per cent.

Serine/threonine-protein kinase Nek7 (Homo sapiens), sequence (Q8TDX7 whole entry, looked up): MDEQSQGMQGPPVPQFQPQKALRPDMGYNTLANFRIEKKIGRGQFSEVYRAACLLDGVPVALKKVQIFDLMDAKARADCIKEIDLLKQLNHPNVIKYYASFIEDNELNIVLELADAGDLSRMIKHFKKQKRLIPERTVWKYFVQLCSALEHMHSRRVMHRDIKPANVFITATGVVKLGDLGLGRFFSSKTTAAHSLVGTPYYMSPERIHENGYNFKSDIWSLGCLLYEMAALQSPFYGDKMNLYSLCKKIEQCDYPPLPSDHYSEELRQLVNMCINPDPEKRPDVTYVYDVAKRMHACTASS
Serine/threonine-protein kinase PLK1 (Homo sapiens), sequence (P53350 whole entry): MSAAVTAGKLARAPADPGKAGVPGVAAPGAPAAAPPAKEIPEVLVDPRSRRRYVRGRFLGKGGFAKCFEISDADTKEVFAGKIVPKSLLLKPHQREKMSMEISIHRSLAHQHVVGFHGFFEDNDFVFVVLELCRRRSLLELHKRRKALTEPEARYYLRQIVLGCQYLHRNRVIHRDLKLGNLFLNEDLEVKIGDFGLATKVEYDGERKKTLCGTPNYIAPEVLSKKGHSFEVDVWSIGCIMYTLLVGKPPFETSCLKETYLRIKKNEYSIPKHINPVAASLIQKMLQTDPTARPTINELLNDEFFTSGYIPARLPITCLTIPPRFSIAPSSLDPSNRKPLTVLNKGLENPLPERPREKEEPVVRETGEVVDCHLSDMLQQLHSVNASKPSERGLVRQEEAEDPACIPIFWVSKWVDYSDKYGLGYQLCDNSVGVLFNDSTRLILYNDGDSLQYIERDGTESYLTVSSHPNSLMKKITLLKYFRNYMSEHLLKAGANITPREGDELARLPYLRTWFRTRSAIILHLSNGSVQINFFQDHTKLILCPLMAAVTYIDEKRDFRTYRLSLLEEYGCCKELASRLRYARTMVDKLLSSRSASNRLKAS
Casein kinase II subunit alpha (Homo sapiens), sequence (P68400 whole entry, looked up): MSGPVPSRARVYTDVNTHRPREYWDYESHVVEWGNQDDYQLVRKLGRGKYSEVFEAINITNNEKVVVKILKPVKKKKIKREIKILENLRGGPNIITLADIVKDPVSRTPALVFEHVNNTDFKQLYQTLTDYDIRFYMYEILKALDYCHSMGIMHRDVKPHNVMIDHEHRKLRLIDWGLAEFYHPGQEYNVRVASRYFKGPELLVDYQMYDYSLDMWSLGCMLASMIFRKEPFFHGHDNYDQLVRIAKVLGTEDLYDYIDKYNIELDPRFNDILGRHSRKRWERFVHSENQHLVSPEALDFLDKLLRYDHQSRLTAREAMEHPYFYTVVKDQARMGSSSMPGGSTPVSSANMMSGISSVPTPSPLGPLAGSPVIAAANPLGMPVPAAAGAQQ
Calcium/calmodulin-dependent protein kinase type II subunit gamma (Homo sapiens), sequence (Q13555 whole entry): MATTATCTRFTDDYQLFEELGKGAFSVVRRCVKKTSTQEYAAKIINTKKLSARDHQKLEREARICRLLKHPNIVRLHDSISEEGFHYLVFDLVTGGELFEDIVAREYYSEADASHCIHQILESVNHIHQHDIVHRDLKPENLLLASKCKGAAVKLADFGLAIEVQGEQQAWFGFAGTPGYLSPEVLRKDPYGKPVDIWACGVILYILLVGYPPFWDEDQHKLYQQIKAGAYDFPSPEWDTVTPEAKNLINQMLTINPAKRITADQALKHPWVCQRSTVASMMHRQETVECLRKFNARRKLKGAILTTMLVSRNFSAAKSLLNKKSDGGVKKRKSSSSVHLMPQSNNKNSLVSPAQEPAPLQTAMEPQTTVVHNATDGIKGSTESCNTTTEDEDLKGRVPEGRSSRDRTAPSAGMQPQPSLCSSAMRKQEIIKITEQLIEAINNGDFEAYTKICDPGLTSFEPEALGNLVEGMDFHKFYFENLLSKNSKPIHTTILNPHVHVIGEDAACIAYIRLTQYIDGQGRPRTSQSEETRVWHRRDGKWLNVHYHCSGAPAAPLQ
Serine/threonine-protein kinase 32C (Homo sapiens), sequence (Q86UX6 whole entry): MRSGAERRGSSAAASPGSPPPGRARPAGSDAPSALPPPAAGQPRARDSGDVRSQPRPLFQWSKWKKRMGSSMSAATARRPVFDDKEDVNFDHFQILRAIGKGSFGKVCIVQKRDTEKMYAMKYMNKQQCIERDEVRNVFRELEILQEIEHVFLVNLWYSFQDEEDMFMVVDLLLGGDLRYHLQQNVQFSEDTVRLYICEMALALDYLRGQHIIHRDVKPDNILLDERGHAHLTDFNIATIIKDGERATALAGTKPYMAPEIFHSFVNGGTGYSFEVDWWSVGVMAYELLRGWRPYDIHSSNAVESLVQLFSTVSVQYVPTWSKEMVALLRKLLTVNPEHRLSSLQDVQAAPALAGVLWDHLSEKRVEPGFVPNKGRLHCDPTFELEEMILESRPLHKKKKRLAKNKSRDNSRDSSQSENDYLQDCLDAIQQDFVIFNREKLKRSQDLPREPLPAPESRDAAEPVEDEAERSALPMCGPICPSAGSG
Dual specificity mitogen-activated protein kinase kinase 1 (Homo sapiens), sequence (Q02750 whole entry): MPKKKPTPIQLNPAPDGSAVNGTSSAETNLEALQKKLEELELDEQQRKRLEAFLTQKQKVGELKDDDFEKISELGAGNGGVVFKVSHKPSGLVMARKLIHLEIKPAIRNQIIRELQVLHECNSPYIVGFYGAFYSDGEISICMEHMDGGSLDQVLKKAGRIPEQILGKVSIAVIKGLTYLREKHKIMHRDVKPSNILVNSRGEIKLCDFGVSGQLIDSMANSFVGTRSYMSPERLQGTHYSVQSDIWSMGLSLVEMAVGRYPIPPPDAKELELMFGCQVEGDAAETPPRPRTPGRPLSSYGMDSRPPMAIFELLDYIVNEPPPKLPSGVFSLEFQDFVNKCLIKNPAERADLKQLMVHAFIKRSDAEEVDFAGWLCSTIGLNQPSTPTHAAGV
Calcium/calmodulin-dependent protein kinase type II subunit delta (Homo sapiens), sequence (Q13557 whole entry): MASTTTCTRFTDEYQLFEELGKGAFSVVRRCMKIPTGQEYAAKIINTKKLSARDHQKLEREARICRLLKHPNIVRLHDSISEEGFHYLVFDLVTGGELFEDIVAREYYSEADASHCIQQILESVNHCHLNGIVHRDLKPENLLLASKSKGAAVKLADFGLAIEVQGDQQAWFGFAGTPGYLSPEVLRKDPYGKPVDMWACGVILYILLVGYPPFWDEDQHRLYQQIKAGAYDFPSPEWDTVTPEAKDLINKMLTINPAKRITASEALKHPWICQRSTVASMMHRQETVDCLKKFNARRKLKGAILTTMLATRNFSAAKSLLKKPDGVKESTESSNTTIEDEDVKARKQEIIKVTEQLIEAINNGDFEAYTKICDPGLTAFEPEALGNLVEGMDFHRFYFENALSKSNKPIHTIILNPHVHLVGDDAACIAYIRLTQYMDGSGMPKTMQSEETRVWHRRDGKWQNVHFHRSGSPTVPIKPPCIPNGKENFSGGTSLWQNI
Mitogen-activated protein kinase kinase kinase 10 (Homo sapiens), sequence (Q02779 whole entry, looked up): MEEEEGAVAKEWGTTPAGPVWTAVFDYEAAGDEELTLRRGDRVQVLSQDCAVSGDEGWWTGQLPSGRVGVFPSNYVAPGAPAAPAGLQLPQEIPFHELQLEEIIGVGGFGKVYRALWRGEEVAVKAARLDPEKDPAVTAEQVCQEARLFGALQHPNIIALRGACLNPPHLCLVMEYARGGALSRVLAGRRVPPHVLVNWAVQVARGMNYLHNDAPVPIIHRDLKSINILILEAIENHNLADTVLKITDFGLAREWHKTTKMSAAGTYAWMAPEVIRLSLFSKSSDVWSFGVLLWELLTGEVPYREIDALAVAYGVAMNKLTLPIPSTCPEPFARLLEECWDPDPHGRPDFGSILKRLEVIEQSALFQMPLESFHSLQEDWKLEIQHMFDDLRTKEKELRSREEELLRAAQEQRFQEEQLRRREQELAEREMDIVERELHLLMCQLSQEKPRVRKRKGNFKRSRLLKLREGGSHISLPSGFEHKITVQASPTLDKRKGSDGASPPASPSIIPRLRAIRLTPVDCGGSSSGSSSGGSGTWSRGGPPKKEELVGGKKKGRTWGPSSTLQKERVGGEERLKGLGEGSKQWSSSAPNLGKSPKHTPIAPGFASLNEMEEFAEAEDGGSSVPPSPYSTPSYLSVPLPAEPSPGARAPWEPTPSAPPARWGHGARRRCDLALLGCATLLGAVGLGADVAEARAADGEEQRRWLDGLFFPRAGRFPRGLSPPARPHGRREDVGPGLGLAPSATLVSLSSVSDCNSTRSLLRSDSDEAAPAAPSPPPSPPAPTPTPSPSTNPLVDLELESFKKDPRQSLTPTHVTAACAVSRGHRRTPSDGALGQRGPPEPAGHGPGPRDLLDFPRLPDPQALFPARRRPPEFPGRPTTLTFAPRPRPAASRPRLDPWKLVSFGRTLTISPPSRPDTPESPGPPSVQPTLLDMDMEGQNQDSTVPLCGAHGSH

`O=C(N[C@@H](C1CC1)C(F)(F)F)c1cc(-c2cnn3cc(-c4ccc(F)cc4)cnc23)cs1`: the inhibition in assay [1] came out at 0%.
Consider `CNC(=O)c1ccccc1Oc1nc(Nc2cc(OC)c(OC)c(OC)c2)ncc1Br`, for which the inhibition in [2] was 0%. In addition, the fold change (FC) stood at 0.03 in [3] and 0.19 in [4].
For the compound `CC(C)[C@H](NC(=O)c1cc(-c2cnn3cc(-c4ccc(OCCN5CCCCC5)cc4)cnc23)cs1)C(F)(F)F`, the inhibition in assay [5] is 20%; in assay [6], 3%; in [7] it was 3%. For the same compound, the fold change (FC) turned out to be 0.23 in assay [8]; 0 in assay [9]; 0.08 in [10]; 0.14 in [11]; 0 in [12].
